ChEMBL document CHEMBL4610088, “Higginsianins D and E, Cytotoxic Diterpenoids Produced by Colletotrichum higginsianum” (J Nat Prod, 2020)
pIC50: −log10 of the molar value. Activity calls are given as the source filed them. The rule behind the calls is not given here.

Key:
HaCaT [1] = test: Cytotoxicity against human HaCaT cells at 1 to 10 uM after 72 hrs by MTT assay; assay type: cell-based
Procedure, shortened: (§1)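 Cells cultured in DMEM with 10% FBS at 37 °C, 5% CO2. 2×10^4 cells seeded per well, exposed to 1 or 10 μM compound for 24, 48 and 72 h. MTT (0.5 mg/mL, phenol red-free DMEM) 3 h at 37 °C; formazan dissolved in acidic isopropanol. A570–A630 read; viability = test/control absorbance. Quadruplicate wells, three independent experiments.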

NCI-H1299 [2] = test: Cytotoxicity against human NCI-H1299 cells at 10 uM after 72 hrs by MTT assay relative to control; assay type: functional; procedure, shortened: as §1
HaCaT [3] = test: Cytotoxicity against human HaCaT cells at 10 uM after 48 hrs by MTT assay relative to control; assay type: cell-based; procedure, shortened: as §1
HaCaT [4] = test: Cytotoxicity against human HaCaT cells assessed as reduction in cell viability at 10 uM after 24 hrs by MTT assay relative to control; assay type: cell-based; procedure, shortened: as §1
NCI-H1299 [5] = test: Cytotoxicity against human NCI-H1299 cells at 1 uM after 72 hrs by MTT assay relative to control; assay type: functional; procedure, shortened: as §1
HaCaT [6] = test: Cytotoxicity against human HaCaT cells assessed as reduction in cell viability at 1 uM after 24 hrs by MTT assay relative to control; assay type: cell-based; procedure, shortened: as §1
HaCaT [7] = test: Cytotoxicity against human HaCaT cells at 10 uM after 24 to 72 hrs by MTT assay; assay type: cell-based; procedure, shortened: as §1
A-431 = test: Cytotoxicity against human A431 cells after 72 hrs by MTT assay; assay type: functional, cell-based; details: A-431, 72 h; procedure, shortened: as §1

SMILES	Activity (HaCaT [1])	Activity (NCI-H1299 [2])	Activity (HaCaT [3])	Activity (HaCaT [4])	Activity (NCI-H1299 [5])	Activity (HaCaT [6])	Activity (HaCaT [7])	pIC50 (A-431)
C=C1CC[C@H]2[C@](C)(CCC=C(C)C)[C@H](O)CC[C@]2(C)[C@@H]1C[C@]1(C(=O)OC)OC(C)=C(C)C1=O	Non-Toxic	inactive	Toxic	Non-Toxic	inactive	Non-Toxic	–	–
C=C1CC[C@H]2[C@](C)(CCC=C(C)C)[C@H](O)CC[C@]2(C)[C@@H]1Cc1c(O)c(C)c(C)oc1=O	–	–	–	–	–	–	Toxic	–
C=C1CC[C@H]2[C@](C)(CCC=C(C)C)[C@H](O)CC[C@]2(C)[C@@H]1C[C@@]1(C(=O)OC)OC(C)=C(C)C1=O	Non-Toxic	26%	Toxic	37%	22%	40%	–	6.00
